Calls of active or inactive are those of the source. No cut-off for these calls is given here.
What was measured:
PANC-1 [1] = assay: Cytotoxicity against human PANC1 cells in nutrient-deprived condition assessed as 100% cell death after 24 hrs by WST8 assay; format: functional
How it was run: (§1)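 PANC-1 cells, 2 × 10⁴ per well, grown 24 h in DMEM at 37 °C under 5% CO2, PBS-washed, then switched to DMEM or nutrient-deprived medium (glucose-, amino acid- and serum-free salts, vitamins, 25 mM HEPES, pH 7.4) holding serial dilutions for 24 h. Viability by WST-8 (10% in DMEM, 3 h, A450), blank-corrected against untreated control, mean of three wells. PC100/PC50 = concentration killing 100%/50% of cells preferentially in NDM.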

PANC-1 [2] = assay: Cytotoxicity against human PANC1 cells in nutrient-deprived condition assessed as 50% cell death after 24 hrs by WST8 assay; format: functional; how it was run: as §1
PANC-1 [3] = assay: Cytotoxicity against human PANC1 cells in nutrient-deprived condition assessed as complete preferential cell death at 6.25 uM within 24 hrs of starvation by WST8 assay; format: functional
PANC-1 [4] = assay: Cytotoxicity against human PANC1 cells in nutrient-deprived condition assessed as complete preferential cell death at 50 uM within 6 hrs of treatment by WST8 assay; format: functional
PANC-1 [5] = assay: Induction of apoptosis in human PANC1 cells in nutrient deprived condition assessed as morphological changes at 6.25 uM within 24 hrs of treatment using phase contrast microscopy by WST8 assay; format: functional, cell-based

Row | Structure (SMILES) | CD100 (PANC-1 [1]) [µM] | PC50 (PANC-1 [2]) [µM] | Activity (PANC-1 [3]) [%] | Activity (PANC-1 [4]) [%] | Activity (PANC-1 [5])
1 | C/C(=C\C(O)C[C@@H](C)[C@H]1CC[C@@]2(C)[C@@H]3CC[C@H]4C(C)(C)[C@@H](O)CC[C@@]45C[C@@]35CC[C@]12C)C(=O)O (stereo partly specified) | >100 | >100 | – | – | –
2 | C/C(=C\CC[C@@H](C)[C@H]1CC[C@@]2(C)[C@@H]3CC[C@H]4C(C)(C)[C@H](O)CC[C@@]45C[C@@]35CC[C@]12C)C(=O)O [ISOMANGIFEROLIC ACID] | 25 | 13.7 | – | – | –
3 | C[C@H](CC/C=C(\CO)C(=O)O)[C@H]1CC[C@@]2(C)[C@@H]3CC[C@H]4C(C)(C)[C@H](O)CC[C@@]45C[C@@]35CC[C@]12C | 25 | 15.5 | – | – | –
4 | C/C(=C\CC[C@@H](C)[C@H]1CC[C@@]2(C)[C@@H]3CC[C@H]4C(C)(C)C(=O)CC[C@@]45C[C@@]35CC[C@]12C)C(=O)O [MANGIFERONIC ACID] | >100 | >100 | – | – | –
5 | C[C@H](CC/C=C(\CO)C(=O)O)[C@H]1CC[C@@]2(C)[C@@H]3CC[C@H]4C(C)(C)[C@@H](O)CC[C@@]45C[C@@]35CC[C@]12C | >100 | >100 | – | – | –
6 | C[C@H](CC/C=C(\CO)C(=O)O)[C@H]1CC[C@@]2(C)[C@@H]3CC[C@H]4C(C)(C)C(=O)CC[C@@]45C[C@@]35CC[C@]12C | 50 | 38.5 | – | – | –
7 | C[C@H](CC/C=C(\CO)C(=O)O)[C@H]1CC[C@@]2(C)[C@@H]3CC[C@@H]4[C@@]5(CCC(=O)[C@@]4(C)CO)C[C@@]35CC[C@]12C | >100 | >100 | – | – | –
8 | C/C(=C\CC[C@@H](C)[C@H]1CC[C@@]2(C)[C@@H]3CC[C@@H]4[C@@]5(CCC(=O)[C@@]4(C)CO)C[C@@]35CC[C@]12C)C(=O)O | >100 | >100 | – | – | –
9 | O=c1[nH]cc(F)c(=O)[nH]1 [FLUOROURACIL] | >100 | >100 | – | – | –
10 | C/C(=C\CC(O)[C@@H](C)[C@H]1CC[C@@]2(C)[C@@H]3CC[C@H]4C(C)(C)[C@H](O)CC[C@@]45C[C@@]35CC[C@]12C)C(=O)O (stereo partly specified) | 25 | 13.4 | – | – | –
11 | COc1ccc([C@@H]2CC(=O)c3c(O)cc(O)c(CC=C(C)C)c3O2)cc1CC=C(C)C | 12.5 | 7.9 | – | – | –
12 | COc1cc(C[C@H]2C(=O)OC[C@@H]2Cc2ccc(OC)c(OC)c2)ccc1O [ARCTIGENIN] | 1 | 0.4 | – | – | –
13 | CC(C)=CCc1cc([C@@H]2CC(=O)c3c(O)cc(O)c(CC=C(C)C)c3O2)ccc1O [LESPEDEZAFLAVANONE B] | 25 | 19.8 | – | – | –
14 | C/C(=C/C=C/[C@@H](C)[C@H]1CC[C@@]2(C)[C@@H]3CC[C@H]4C(C)(C)C(=O)CC[C@@]45C[C@@]35CC[C@]12C)C(=O)O | 6.3 | 4.3 | 100 | 100 | Active
15 | C/C(=C\CC[C@@H](C)[C@H]1CC[C@@]2(C)[C@@H]3CC[C@H]4C(C)(C)[C@@H](O)CC[C@@]45C[C@@]35CC[C@]12C)C(=O)O [MANGIFEROLIC ACID] | >100 | >100 | – | – | –
16 | CC(=O)O[C@H]1C(=O)[C@@]2(C)[C@H]([C@H](OC(=O)c3ccccc3)[C@]3(O)C[C@H](OC(=O)[C@H](O)[C@@H](NC(=O)c4ccccc4)c4ccccc4)C(C)=C1C3(C)C)[C@]1(OC(C)=O)CO[C@@H]1C[C@@H]2O [PACLITAXEL] | >100 | >100 | – | – | –
17 | CC(C)=CCc1c(O)cc(O)c2c1O[C@H](c1ccc(O)cc1)CC2=O [SOPHORAFLAVANONE B] | 50 | 39.4 | – | – | –
18 | C/C(C=O)=C\CC[C@@H](C)[C@H]1CC[C@@]2(C)[C@@H]3CC[C@H]4C(C)(C)[C@@H](O)CC[C@@]45C[C@@]35CC[C@]12C | >100 | >100 | – | – | –
19 | C/C(=C\C(O)C[C@@H](C)[C@H]1CC[C@@]2(C)[C@@H]3CC[C@H]4C(C)(C)C(=O)CC[C@@]45C[C@@]35CC[C@]12C)C(=O)O (stereo partly specified) | 50 | 28 | – | – | –
